Results on 48 sequences are retold here after the EternaBench riboswitch data.

In general, apparent Kd refers to a dissociation constant that holds for the conditions of the assay.

For this series, the system named is MS2 coat protein. Briefly: apparent Kd, MS2 coat protein; higher = weaker binding; RNA-MaP array; FMN 200 µM where present. In short, it runs like this: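 Stalled E. coli RNA polymerase produced the designs on Illumina sequencing-chip clusters. SNAP-549-labelled MS2 coat protein was added from 0.7 or 1.5 nM, doubling to 3 µM, without and then with constant ligand, in 100 mM Tris-HCl pH 7.5, 80 mM KCl, 4 mM MgCl2, BSA, DTT, yeast tRNA and Tween-20. The apparent Kd is the median of filtered per-cluster fits of green signal normalised to red-channel RNA signal and control-cluster median Fmax.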

[1] abbreviates: designed as: OFF switch for flavin mononucleotide, no ligand.
[2] abbreviates: ligand present: flavin mononucleotide, designed as: OFF switch for flavin mononucleotide.
Setting [3] is: designed as: ON switch for flavin mononucleotide, no ligand.
The mark [4] stands for this setting: ligand present: flavin mononucleotide, designed as: ON switch for flavin mononucleotide.

As to “CUUUAGUGAGGAUAUGUGGCUUCGAUCGUGAGAUCGAGGCUACAGAAGGCACAUGAGGAUCACCCAUGUUUCUU”, the “apparent Kd” value under setting [1] worked out at 17.2 nM and the “apparent Kd” value under setting [2] worked out at 81 nM.

Regarding “CAUUAAUUCAUUAUAGUUAUUAUACAGGAUAUGUUACAUGAGGAUCACCCAUGUAUUCAUGGUAAACAGAAGGGUAAUACUAGU”, the “apparent Kd” value is, setting by setting: under setting [1], 11.1 nM; under setting [2], 15.8 nM.

As for “CGCCACUUAACAGCGGCGCGGUCGAGAAGGGUACAUGAGGAUCACCCAUGUCACGUUCCUCCUGUACAGGAUAUCGUACGGGUA”, the “apparent Kd” value by setting is: under setting [1], 65.6 nM; under setting [2], 117 nM.

On to “ACUUAUGAAGGAUAUACUAGCGACAUGCACUCAACACACGCACAUGAGGAUCACCCAUGUAGAAGGUCAAACAU”, for which the “apparent Kd” value amounted to 25.7 nM under setting [1] and 22.4 nM under setting [2].

In the case of “AGUCGGAGCAGAGGAUAUACAUGAGGAUCACCCAUGUAAUAUGAUCUAGCCUGGAAACAGGCAAUGUAGAAGGCUGCUCCGACA”, the “apparent Kd” value was determined as 90.3 nM under setting [1] and 709 nM under setting [2].

On to “AUACUAAAUGAAGGAUAUCUAAGCAUACACCUGAGAGAAGGUCAUUUUGACAUGAGGAUCACCCAUGUUGUGGUUAAUGGGUUA”, for which the “apparent Kd” value runs as follows: under setting [1], 237 nM; under setting [2], 225 nM.

Turning to “AACAGGACAGGAUAUACAUGAGGAUCACCCAUGUGAGAAUUAAGCAGCGUACCACACAGUAGAAGGGUCAUGGA”, the “apparent Kd” value is, setting by setting: under setting [1], 46.7 nM; under setting [2], 40 nM.

Consider “GGAUUACAUGAGGAUCACCCAUGUGAGGAUAUCGAUGUCCUCAAUCAAGUGCGGGACUCGAGAAGGCACUUGGA”, for which the “apparent Kd” value came out at 70.3 nM under setting [1] and 30.9 nM under setting [2].

Turning to “CGCACUGAUAGAGGAUAUGUUUUACAUGAGGAUCACCCAUGUGUACAAGGAUCAAUAUAUUAGUAACAGAAGGCUAUUUGUGCG”, the “apparent Kd” value was 21.7 nM under setting [1] and 19.1 nM under setting [2].

Turning to “UUCCUACAUGAGGAUCACCCAUGUCAGGAUAUCUCCUCACUGCGCUUGCGCAGUGAAUAGAGAAGGGACAGGCU”, the “apparent Kd” value is, setting by setting: under setting [1], 14.9 nM; under setting [2], 19.3 nM.

With “ACAUGAGGAUCACCCAUGUUGCGAGUAGAAGGCUAUAAGAAACGGGAUGAAGAAAUCCACGCAAUAGAGGAUAUACGAAUUGGA”, the “apparent Kd” value is, setting by setting: under setting [3], 12.1 nM; under setting [4], 7.78 nM.

Regarding “CUAUUACGAGGAUAUCGUCAGAGUCACAUGAGGAUCACCCAUGUAUCCCACGGACCGGAAUGAGAAGGCGUUCAUG”, the “apparent Kd” value stood at 288 nM under setting [1] and 769 nM under setting [2].

For “AAAUAACAUGUAGGAUAUGCAGCAUUAACCAUCGCAGAAGGACAUGAGGAUCACCCAUGUGGCGAUACAAUGCAAUAAGGGAAU”, the “apparent Kd” value under setting [1] stood at 16.2 nM and the “apparent Kd” value under setting [2] turned out to be 40.7 nM.

Consider “CGCAUAUAUGUAAGGAUAUCUGCUUCGCAGAGGCAAGAGAAGGUACAUGAGGAUCACCCAUGUAUUUAAGGCGG”, for which the “apparent Kd” value was determined as 22.6 nM under setting [1] and 25.6 nM under setting [2].

With “UUUUAACAUGAGGAUCACCCAUGUGAGGAUAUCGAAAUUUAUAUUAAUAUUAUUUUUUCGAGAAGGCACAUUUU”, the “apparent Kd” value amounted to 124 nM under setting [1] and 155 nM under setting [2].

“UGUGACAUGAGGAUCACCCAUGUAGAGGAUAUAGAGAUGAUGUUAGAGAAGAAUGUGUAGUAAGACUAGAAGGCUAUGUGUGUA”: the “apparent Kd” value was determined as 32.8 nM under setting [1] and 28.2 nM under setting [2].

On to “ACGACGAAAGUCGAACGAUGUACGAGAAGGACAUGAGGAUCACCCAUGUUAUCUGUUAUAGACAUGUAGGAUAUCGUACAUCGA”, for which the “apparent Kd” value under setting [1] is 8.25 nM and the “apparent Kd” value under setting [2] was determined as 26.8 nM.

“AUACGGAGGGAGAAGGGCUAGGAGGUCCAGCUUAUGUGUGUUGCAACAUGAGGAUCACCCAUGUAGCAGGAUAUCCCUUGUACA”: the “apparent Kd” value was found to be 42.9 nM under setting [1] and 231 nM under setting [2].

For “AAGAAGUCAGGAUAUGCAUGGCGGGACUUGCGUCGUGGCGUGCAGAAGGGACAUGAGGAUCACCCAUGUGGAGU”, the “apparent Kd” value by setting is: under setting [1], 155 nM; under setting [2], 241 nM.

As to “UUACUGUAAUAGAAGGGUAUUUGGGUAGUACAUGAGGAUCACCCAUGUUUUAUAGGAUAUGUUUAUAGUUUUUAAUCAAGUUUA”, the “apparent Kd” value amounted to 85.1 nM under setting [1] and 62.3 nM under setting [2].

Turning to “AAAAAACAUGAGGAUCACCCAUGUCUUCGGACAUGAGGAUAUGUACAGACUUCGGUCUGUACAGAAGGCAUGUCAA”, the “apparent Kd” value by setting is: under setting [3], 166 nM; under setting [4], 23.2 nM.

For the sequence “UGAUAGGACAGAGGAUAUACGUGCUGGAGAUACUAGCAAAGUAUCUUGACAUGAGGAUCACCCAUGUAGAAGGCUGUCCUAUCU”, the “apparent Kd” value came to 16.9 nM under setting [1] and 89.2 nM under setting [2].

Regarding “AAAAAUGGAGGAUAUACAUGAGGAUCACCCAUGUGUGGCUAUACUAUGUGCUCUUCAGGUAGAAGGCCAAAAAA”, the “apparent Kd” value is, setting by setting: under setting [1], 42.6 nM; under setting [2], 201 nM.

Take “GUGUAGUGAGGAUAUACAUGAGGAUCACCCAUGUGAAUAAGAUAGAAUAAGAUAAAGUGUAGAAGGCAUAGUGU”: the “apparent Kd” value runs as follows: under setting [1], 40.2 nM; under setting [2], 31.5 nM.

“GGCGGUCGGGAGGAUAUUCGGGCUGUUUGGCUUGGAGAAGGCUCGACAUGAGGAUCACCCAUGUAAGUGUUCUU”: the “apparent Kd” value by setting is: under setting [1], 376 nM; under setting [2], 406 nM.

Regarding “AGCGGUGCAGGAUAUGGCCGAUCCCACAUGAGGAUCACCCAUGUAAAUAAAAUAAGAUCUCCAGAAGGGCAUCGCA”, the “apparent Kd” value amounted to 30.4 nM under setting [1] and 15.6 nM under setting [2].

As for “GCUAGGAAUGUCAGGAUAUGCUGUACCUUGGUACAGCAGAAGGGACAUGAGGAUCACCCAUGUGCUAACCUAGC”, the “apparent Kd” value runs as follows: under setting [1], 29.6 nM; under setting [2], 130 nM.

With “GUAUUUAUAUAAGGAUAUAAGUCUAGGACAUGAGGAUCACCCAUGUGUGUCUUAGAAGGUAUAUAGGUAAUACUGUUACAGUAA”, the “apparent Kd” value by setting is: under setting [3], 86.1 nM; under setting [4], 23.6 nM.

Turning to “ACUAGAUGAGGAUAUGCAUAUUUUCGUGUUCUUCUAGAUUAACAUGAGGAUCACCCAUGUAGAAGGCGUCAAUA”, the “apparent Kd” value is, setting by setting: under setting [1], 16.1 nM; under setting [2], 18.9 nM.

Consider “AGACCCAUGACAUGAGAUGACAUGAGGAUCACCCAUGUUUACGAGGAUAUGUUGAUGAAACAUCAACAGAAGGUGUAAUGGGCU”, for which the “apparent Kd” value was 21.2 nM under setting [1] and 28.9 nM under setting [2].

For the sequence “GUCAGCUCGUGAGGAUAUACAUGUGCUGGAUACAGCACUAUUGAGUUCACAUGAGGAUCACCCAUGUAGAAGGCACGAGCUGAU”, the “apparent Kd” value was determined as 15.1 nM under setting [1] and 28.1 nM under setting [2].

As to “CCUAAGGACACAGGAUAUAGCGUGGUGGCUGUGCUCCAACGGCGAGCGGCGCUAGAAGGGUGACCACAUGAGGAUCACCCAUGU”, the “apparent Kd” value is, setting by setting: under setting [3], 665 nM; under setting [4], 177 nM.

On to “GUAUCGUGAGGAUAUCAUGAUUGACUUUUGUUUUGUCAGCGUGAGAAGGCACAUGAGGAUCACCCAUGUGAUUA”, for which the “apparent Kd” value under setting [1] worked out at 22.3 nM and the “apparent Kd” value under setting [2] is 52.9 nM.

Turning to “CCUUCAGCGAACGAUACGAAUGGACAUGAGGAUCACCCAUGUAGAAGGACAGGAGAAUAACGACUGUAGGAUAUACAUUUAGUG”, the “apparent Kd” value by setting is: under setting [1], 22.3 nM; under setting [2], 28.6 nM.

As for “AGCUACGUUUCGUAGCAGUGUCAUCGAGAAGGCCUCAUUACAUGAGGAUCACCCAUGUGAGCAUGGGAGGAUAUCGAUGAUACA”, the “apparent Kd” value came to 406 nM under setting [3] and 129 nM under setting [4].

In the case of “UGCACAUGAGGAUCACCCAUGUAUUGUUCGGUUAAUAGAAGUGAGGAUAUGCAUAAAAUAAGGUAGCAGAAGGCACAGGAUUCA”, the “apparent Kd” value is, setting by setting: under setting [3], 23.9 nM; under setting [4], 25.4 nM.

As to “CAGGUAGCUACAGGAUAUACACAGCUCAGUAAACUGAGCAAAAGAACUACAUGAGGAUCACCCAUGUAGAAGGGUAGCUGCCUG”, the “apparent Kd” value reads like this: under setting [1], 16.8 nM; under setting [2], 18.8 nM.

In the case of “UGGUACUAGGGAGGAUAUGGGAAGAUACAUGAGGAUCACCCAUGUUUAAGAAUGCCGAGAGGCAACUAGAAGGCCCUAGUACGU”, the “apparent Kd” value under setting [3] was 434 nM and the “apparent Kd” value under setting [4] was determined as 19.6 nM.

In the case of “GAUCCUUCUGUUAGGAUAUGCUUUGGGCUUCCGCAGCAGAAGGAACAUGAGGAUCACCCAUGUCCAAUACCAUC”, the “apparent Kd” value was determined as 42.6 nM under setting [1] and 41.8 nM under setting [2].

Regarding “GUCAGCUCGUGAGGAUAUACAACACUGCUUCGGCAGUGUAUUAAGAUAACAUGAGGAUCACCCAUGUAGAAGGCACGAGCUGAU”, the “apparent Kd” value by setting is: under setting [1], 5.58 nM; under setting [2], 8.48 nM.

In the case of “AAAAAAAAGGGUGAGGAUAUCGAAAAAAAAACAUGAGGAUCACCCAUGUGAAAAAAAAAAAAAUGCGAGAAGGCACUAAAAAAAAA”, the “apparent Kd” value is 151 nM under setting [3] and 45.6 nM under setting [4].

On to “AAUAUGAGCUGGUAUAUAAACCUCACAUGAGGAUCACCCAUGUAGGAUAUCAGCACGAUAAGUGCUGAGAAGGACAUCCAGCUC”, for which the “apparent Kd” value reads like this: under setting [1], 15.4 nM; under setting [2], 17.8 nM.

Regarding “UGGUACUAGGCAGGAUAUGGGAAGAUACAUGAGGAUCACCCAUGUUUAAGAAUGCCGAGAGGCAACUAGAAGGCCCUAGUACCU”, the “apparent Kd” value by setting is: under setting [3], 719 nM; under setting [4], 620 nM.

With “GCACUUGCGUAGAAGGUACUAUAUAAUGCAGUGUAAGGAUAUACAUACAUGAGGAUCACCCAUGUAAAUGGAAUUUGCAAGUGC”, the “apparent Kd” value under setting [3] came out at 11.8 nM and the “apparent Kd” value under setting [4] is 9.15 nM.

Regarding “GUGUUUGAUGAGGAUAUCGUUGUGGGUAUAUAGCGAGAAGGCAUUACAUGAGGAUCACCCAUGUAGUGUGGGUU”, the “apparent Kd” value by setting is: under setting [1], 26.2 nM; under setting [2], 49.4 nM.

With “UUGGGACUAUCAGGAUAUGGUGUAGCCCAGUAAAGGACAUGAGGAUCACCCAUGUACCAUUGGUACCAGAAGGGAUGAUCCUAC”, the “apparent Kd” value under setting [3] was found to be 18.4 nM and the “apparent Kd” value under setting [4] stood at 14.8 nM.

Regarding “GGGCAAAAGUAGAAGGGAUAUACGAAAAGUAUAUCAGGAUAUACAUGAGGAUCACCCAUGUUCUGAAAGUGAAAAUCCUCCCUA”, the “apparent Kd” value under setting [1] was found to be 40.8 nM and the “apparent Kd” value under setting [2] came to 317 nM.

Take “UUGGACGUCGUAGGAUAUGUAGGAUAUUCCUACAUGAGGAUCACCCAUGUUGACAUGGAAGAAGGUCAGAAGGACGAUGUCCAU”: the “apparent Kd” value is 344 nM under setting [3] and 559 nM under setting [4].
